Laboratory results published in ChEMBL document CHEMBL2331542, “Synthesis and in vitro antibacterial activity of quinolone/naphthyridone derivatives containing 3-alkoxyimino-4-(methyl)aminopiperidine scaffolds” (2013).
Values after ≈ are worked out from the molar mass of the structure shown.

How the values were obtained:
Format in all cases: functional
Escherichia coli [1] = assay: Antibacterial activity against extended-spectrum beta-lactamase-producing Escherichia coli isolate 12-2
How it was run: (§1)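 MIC determined in vitro by a standard technique and defined as the lowest compound concentration giving complete inhibition of bacterial growth. The Gram-positive and Gram-negative panels were tested alongside gemifloxacin, levofloxacin and ciprofloxacin reference drugs.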

[2] = tested on: Staphylococcus epidermidis; assay: Antibacterial activity against methicillin-sensitive Staphylococcus epidermidis isolate 12-1; how it was run: as §1
Staphylococcus aureus [3] = assay: Antibacterial activity against methicillin-resistant Staphylococcus aureus isolate 12-3
How it was run: (§2)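 MIC determined in vitro by standard techniques, defined as the lowest compound concentration giving complete inhibition of bacterial growth. Gemifloxacin, levofloxacin and ciprofloxacin were tested alongside as reference drugs.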

Staphylococcus aureus [4] = assay: Antibacterial activity against methicillin-resistant Staphylococcus aureus isolate 12-15; how it was run: as §2
[5] = tested on: Staphylococcus epidermidis; assay: Antibacterial activity against methicillin-resistant Staphylococcus epidermidis isolate 12-33; how it was run: as §2
Staphylococcus aureus [6] = assay: Antibacterial activity against methicillin-sensitive Staphylococcus aureus isolate 12-6; how it was run: as §1
Escherichia coli [7] = assay: Antibacterial activity against extended-spectrum beta-lactamase-producing Escherichia coli isolate 12-1; how it was run: as §1
Escherichia coli [8] = assay: Antibacterial activity against extended-spectrum beta-lactamase-producing Escherichia coli isolate 12-4; how it was run: as §1
Pseudomonas aeruginosa [9] = assay: Antibacterial activity against Pseudomonas aeruginosa ATCC 27853; how it was run: as §1
Streptococcus pneumoniae [10] = assay: Antibacterial activity against Streptococcus pneumoniae isolate 12-5; how it was run: as §1
[11] = tested on: Staphylococcus epidermidis; assay: Antibacterial activity against methicillin-sensitive Staphylococcus epidermidis isolate 12-2; how it was run: as §1
Staphylococcus aureus [12] = assay: Antibacterial activity against methicillin-resistant Staphylococcus aureus isolate 12-13; how it was run: as §2
Klebsiella pneumoniae [13] = assay: Antibacterial activity against extended-spectrum beta-lactamase-producing Klebsiella pneumoniae isolate 12-4; how it was run: as §1
[14] = tested on: Staphylococcus epidermidis; assay: Antibacterial activity against methicillin-resistant Staphylococcus epidermidis isolate 12-5; how it was run: as §2
Staphylococcus aureus [15] = assay: Antibacterial activity against methicillin-sensitive Staphylococcus aureus isolate 12-10; how it was run: as §1
Klebsiella pneumoniae [16] = assay: Antibacterial activity against extended-spectrum beta-lactamase-producing Klebsiella pneumoniae isolate 12-2; how it was run: as §1
Streptococcus pneumoniae [17] = assay: Antibacterial activity against Streptococcus pneumoniae isolate 12-2; how it was run: as §1
Escherichia coli [18] = assay: Antibacterial activity against Escherichia coli isolate 12-4; how it was run: as §1
Pseudomonas aeruginosa [19] = assay: Antibacterial activity against Pseudomonas aeruginosa isolate 12-2; how it was run: as §1
Pseudomonas aeruginosa [20] = assay: Antibacterial activity against Pseudomonas aeruginosa isolate 12-1; how it was run: as §1
Escherichia coli [21] = assay: Antibacterial activity against Escherichia coli isolate 12-1; how it was run: as §1
Escherichia coli [22] = assay: Antibacterial activity against Escherichia coli ATCC 25922; how it was run: as §1
Escherichia coli [23] = assay: Antibacterial activity against Escherichia coli isolate 12-5; how it was run: as §1
Staphylococcus aureus [24] = assay: Antibacterial activity against methicillin-sensitive Staphylococcus aureus isolate 12-7; how it was run: as §1
Klebsiella pneumoniae [25] = assay: Antibacterial activity against extended-spectrum beta-lactamase-producing Klebsiella pneumoniae isolate 12-1; how it was run: as §1
Klebsiella pneumoniae [26] = assay: Antibacterial activity against Klebsiella pneumoniae isolate 12-4; how it was run: as §1
Klebsiella pneumoniae [27] = assay: Antibacterial activity against Klebsiella pneumoniae isolate 12-1; how it was run: as §1
Klebsiella pneumoniae [28] = assay: Antibacterial activity against Klebsiella pneumoniae isolate 12-2; how it was run: as §1
[29] = tested on: Staphylococcus epidermidis; assay: Antibacterial activity against methicillin-sensitive Staphylococcus epidermidis isolate 12-3; how it was run: as §1
Staphylococcus aureus [30] = assay: Antibacterial activity against Staphylococcus aureus […]; how it was run: as §1
[31] = tested on: Staphylococcus epidermidis; assay: Antibacterial activity against methicillin-resistant Staphylococcus epidermidis isolate 12-35; how it was run: as §2

| SMILES | MIC (Escherichia coli [1]) | MIC [2] | MIC (Staphylococcus aureus [3]) | MIC (Staphylococcus aureus [4]) | MIC [5] | MIC (Staphylococcus aureus [6]) | MIC (Escherichia coli [7]) | MIC (Escherichia coli [8]) | MIC (Pseudomonas aeruginosa [9]) | MIC (Streptococcus pneumoniae [10]) | MIC [11] | MIC (Staphylococcus aureus [12]) | MIC (Klebsiella pneumoniae [13]) | MIC [14] | MIC (Staphylococcus aureus [15]) | MIC (Klebsiella pneumoniae [16]) | MIC (Streptococcus pneumoniae [17]) | MIC (Escherichia coli [18]) | MIC (Pseudomonas aeruginosa [19]) | MIC (Pseudomonas aeruginosa [20]) | further results |
| --- | --- | --- | --- | --- | --- | --- | --- | --- | --- | --- | --- | --- | --- | --- | --- | --- | --- | --- | --- | --- | --- |
| CNC1CCN(c2c(F)cc3c(=O)c(C(=O)O)cn(C4CC4)c3c2F)C/C1=N\OC (stereo not drawn) | > 128 µg/mL | 0.25 µg/mL (≈ 0.595 µM) | 0.06 µg/mL (≈ 0.143 µM) | 0.06 µg/mL (≈ 0.143 µM) | < 0.008 µg/mL | 0.03 µg/mL (≈ 0.0714 µM) | > 128 µg/mL | 128 µg/mL (≈ 304 µM) | 4 µg/mL (≈ 9.51 µM) | 0.06 µg/mL (≈ 0.143 µM) | 0.5 µg/mL (≈ 1.19 µM) | 0.06 µg/mL (≈ 0.143 µM) | 0.5 µg/mL (≈ 1.19 µM) | 0.015 µg/mL (≈ 0.0357 µM) | 0.03 µg/mL (≈ 0.0714 µM) | 8 µg/mL (≈ 19 µM) | 0.06 µg/mL (≈ 0.143 µM) | > 128 µg/mL | 8 µg/mL (≈ 19 µM) | 8 µg/mL (≈ 19 µM) | MIC (Escherichia coli [21]): 2 µg/mL (≈ 4.76 µM); MIC (Escherichia coli [22]): 0.03 µg/mL (≈ 0.0714 µM); MIC (Escherichia coli [23]): > 128 µg/mL; MIC (Staphylococcus aureus [24]): 0.06 µg/mL (≈ 0.143 µM); MIC (Klebsiella pneumoniae [25]): 8 µg/mL (≈ 19 µM); MIC (Klebsiella pneumoniae [26]): 0.5 µg/mL (≈ 1.19 µM); MIC (Klebsiella pneumoniae [27]): 0.5 µg/mL (≈ 1.19 µM); MIC (Klebsiella pneumoniae [28]): 0.5 µg/mL (≈ 1.19 µM); MIC [29]: 0.25 µg/mL (≈ 0.595 µM); MIC (Staphylococcus aureus [30]): 0.25 µg/mL (≈ 0.595 µM); MIC [31]: 0.015 µg/mL (≈ 0.0357 µM) |
| CNC1CCN(c2ccc3c(=O)c(C(=O)O)cn(C4CC4)c3n2)C/C1=N\OC (stereo not drawn) | 128 µg/mL (≈ 332 µM) | 8 µg/mL (≈ 20.8 µM) | 4 µg/mL (≈ 10.4 µM) | 4 µg/mL (≈ 10.4 µM) | 4 µg/mL (≈ 10.4 µM) | 2 µg/mL (≈ 5.19 µM) | > 128 µg/mL | 64 µg/mL (≈ 166 µM) | 8 µg/mL (≈ 20.8 µM) | 4 µg/mL (≈ 10.4 µM) | 16 µg/mL (≈ 41.5 µM) | 4 µg/mL (≈ 10.4 µM) | 2 µg/mL (≈ 5.19 µM) | 2 µg/mL (≈ 5.19 µM) | 2 µg/mL (≈ 5.19 µM) | > 128 µg/mL | 4 µg/mL (≈ 10.4 µM) | > 128 µg/mL | 8 µg/mL (≈ 20.8 µM) | 16 µg/mL (≈ 41.5 µM) | MIC (Escherichia coli [21]): 64 µg/mL (≈ 166 µM); MIC (Escherichia coli [22]): 0.5 µg/mL (≈ 1.3 µM); MIC (Escherichia coli [23]): > 128 µg/mL; MIC (Staphylococcus aureus [24]): 4 µg/mL (≈ 10.4 µM); MIC (Klebsiella pneumoniae [25]): 128 µg/mL (≈ 332 µM); MIC (Klebsiella pneumoniae [26]): 2 µg/mL (≈ 5.19 µM); MIC (Klebsiella pneumoniae [27]): 2 µg/mL (≈ 5.19 µM); MIC (Klebsiella pneumoniae [28]): 2 µg/mL (≈ 5.19 µM); MIC [29]: 8 µg/mL (≈ 20.8 µM); MIC (Staphylococcus aureus [30]): 0.5 µg/mL (≈ 1.3 µM); MIC [31]: 2 µg/mL (≈ 5.19 µM) |
| CCn1cc(C(=O)O)c(=O)c2cc(F)c(N3CCC(NC)/C(=N/OC)C3)c(F)c21 (stereo not drawn) | > 128 µg/mL | 0.5 µg/mL (≈ 1.22 µM) | 1 µg/mL (≈ 2.45 µM) | 1 µg/mL (≈ 2.45 µM) | 8 µg/mL (≈ 19.6 µM) | 0.5 µg/mL (≈ 1.22 µM) | > 128 µg/mL | 128 µg/mL (≈ 313 µM) | 8 µg/mL (≈ 19.6 µM) | 1 µg/mL (≈ 2.45 µM) | 16 µg/mL (≈ 39.2 µM) | 1 µg/mL (≈ 2.45 µM) | 1 µg/mL (≈ 2.45 µM) | 0.5 µg/mL (≈ 1.22 µM) | 0.5 µg/mL (≈ 1.22 µM) | 32 µg/mL (≈ 78.4 µM) | 1 µg/mL (≈ 2.45 µM) | > 128 µg/mL | 8 µg/mL (≈ 19.6 µM) | 8 µg/mL (≈ 19.6 µM) | MIC (Escherichia coli [21]): 8 µg/mL (≈ 19.6 µM); MIC (Escherichia coli [22]): 0.5 µg/mL (≈ 1.22 µM); MIC (Escherichia coli [23]): > 128 µg/mL; MIC (Staphylococcus aureus [24]): 1 µg/mL (≈ 2.45 µM); MIC (Klebsiella pneumoniae [25]): 16 µg/mL (≈ 39.2 µM); MIC (Klebsiella pneumoniae [26]): 1 µg/mL (≈ 2.45 µM); MIC (Klebsiella pneumoniae [27]): 4 µg/mL (≈ 9.79 µM); MIC (Klebsiella pneumoniae [28]): 4 µg/mL (≈ 9.79 µM); MIC [29]: 0.5 µg/mL (≈ 1.22 µM); MIC (Staphylococcus aureus [30]): 0.125 µg/mL (≈ 0.306 µM); MIC [31]: 0.5 µg/mL (≈ 1.22 µM) |
